Assay results from publication PMC9072715 (RSC Advances, 2019).
pIC50: −log10 of the molar value.

What was measured:
MCF-7 cells = test: CCK-8 anti-proliferative assay, MCF-7; type: cell-based, human; conditions: read-out: IC50 MCF-7; MCF-7, CCK-8, 48 h
Outline: (§1)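 Log-phase cells in DMEM were plated at 1 × 10^4 per well and allowed 12 h at 37 °C and 5% CO2. Test compounds (0–80 μM) were added for 48 h. Medium was replaced with medium containing 10% CCK-8 for 4 h, and A450 was read. Percent inhibition was calculated against the untreated control and doxorubicin (positive control), and IC50 was obtained by curve fitting.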

HeLa cells = test: CCK-8 anti-proliferative assay, HeLa; type: cell-based; conditions: Homo sapiens, 48 h, read-out: IC50 HeLa, HeLa, CCK-8, 48 h
Outline: as §1

rabbit erythrocytes = test: Hemolysis of red blood cells assay; type: cell-based, NewZealand rabbit; conditions: 10% rabbit erythrocyte suspension, 3 to 48 μM, 4 hours, room temperature
Outline: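 Heparinized blood came from a healthy New Zealand rabbit. Erythrocytes were washed three times in saline and diluted to a 10% suspension. The suspension was mixed 1:1 by volume with sample solution (0–48 μM test compound) and left 4 h at room temperature. Hemolysis was then assessed by observation.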

pIC50 (MCF-7 cells)	pIC50 (HeLa cells)	SMILES	Hemolytic effect (rabbit erythrocytes)
< 4.10	4.26	C/C=C(/C)C(=O)O[C@H]1[C@H](OC(C)=O)[C@]2(CO)[C@H](O)C[C@]3(C)C(=CC[C@@H]4[C@@]5(C)CC[C@H](O[C@@H]6O[C@H](C(=O)O)[C@@H](O[C@@H]7O[C@H](CO)[C@@H](O)[C@H](O)[C@H]7O)[C@H](O)[C@H]6O[C@@H]6O[C@H](CO)[C@@H](O)[C@H](O)[C@H]6O)[C@](C)(CO)[C@@H]5CC[C@]43C)[C@@H]2CC1(C)C [Compound 7, Escin Ib]	–
–	–	C/C=C(\C)C(=O)O[C@H]1[C@H](OC(C)=O)[C@]2(CO)[C@H](O)C[C@]3(C)C(=CC[C@@H]4[C@@]5(C)CC[C@H](O[C@@H]6O[C@H](C(=O)O)[C@@H](O[C@@H]7O[C@H](CO)[C@@H](O)[C@H](O)[C@H]7O)[C@H](O)[C@H]6O[C@@H]6O[C@H](CO)[C@@H](O)[C@H](O)[C@H]6O)[C@](C)(CO)[C@@H]5CC[C@]43C)[C@@H]2CC1(C)C [Compound 6, Escin Ia]	showed hemolytic effect at 24 and 48 μM
